What was measured:
[1] = Anticonvulsant activity administered orally to rat for toxicity; conditions: in vivo, po
[2] = test system: Rattus norvegicus; assay: Anticonvulsant activity administered orally to rat at subcutaneous metrazol test; type: functional
[3] = test system: Mus musculus; assay: Anticonvulsant activity administered intra peritoneally to mouse at subcutaneous metrazol test; type: functional; conditions: sc
[4] = test system: Rattus norvegicus; assay: Anticonvulsant activity administered orally to rat at maximal electro shock test; the interval in parenthesis stands for 95% confidence interval; type: functional; conditions: po
[5] = test system: Rattus norvegicus; assay: Anticonvulsant activity administered orally to rat for the protective index of toxicity by maximal electroshock test; T D50/ED50; type: functional
[6] = test system: Rattus norvegicus; assay: Anticonvulsant activity administered orally to rat for protective index of subcutaneous metrazol test; type: functional
[7] = test system: Mus musculus; assay: Anticonvulsant activity administered intra peritoneally to mouse at maximal electro shock test; the interval in parenthesis stands for 95% confidence interval; type: functional
[8] = test system: Mus musculus; assay: Anticonvulsant activity administered intra peritoneally to mouse for protective index of subcutaneous metrazol test; type: functional
[9] = test system: Mus musculus; assay: Anticonvulsant activity administered intra peritoneally to mouse for the protective index of toxicity by maximal electroshock test; T D50/ED50; type: functional
[10] = Anti convulsant activity administered intra peritoneally to mouse for toxicity at 4 hr with dose of 300 mg/kg; 0/2= No of animals exhibiting toxicity /No of animals tested; type: organism-based; set-up: dose 300 mg/kg; conditions: in vivo, ip
[11] = Anti convulsant activity administered intra peritoneally to mouse for toxicity at 4 hr with dose of 30 mg/kg; 0/2= No of animals exhibiting toxicity /No of animals tested; type: organism-based; set-up: dose 30 mg/kg; conditions: in vivo, ip
[12] = Anti convulsant activity administered intra peritoneally to mouse for toxicity at 4 hr with dose of 100 mg/kg; 0/4= No of animals exhibiting toxicity /No of animals tested; type: organism-based; set-up: dose 100 mg/kg; conditions: in vivo, ip
[13] = Anti convulsant activity administered intra peritoneally to mouse for toxicity at 0.5 hr with dose of 30 mg/kg; 0/4= No of animals exhibiting toxicity /No of animals tested; type: organism-based; set-up: dose 30 mg/kg; conditions: in vivo, ip
[14] = Anti convulsant activity administered intra peritoneally to mouse for toxicity at 0.5 hr with dose of 100 mg/kg; 0/8= No of animals exhibiting toxicity /No of animals tested; type: organism-based; set-up: dose 100 mg/kg; conditions: in vivo, ip
[15] = Anti convulsant activity administered intra peritoneally to mouse for toxicity at 0.5 hr with dose of 300 mg/kg; 3/4= No of animals exhibiting toxicity /No of animals tested; type: organism-based; set-up: dose 300 mg/kg; conditions: in vivo, ip
[16] = test system: Mus musculus; assay: Anti convulsant activity administered intra peritoneally to mouse at maximal electroshock test at 4 hr after the drug administered with dose of 30 mg/kg; 0/1= No of animals protected /No of animals tested; type: functional
[17] = test system: Mus musculus; assay: Anti convulsant activity administered intra peritoneally to mouse at maximal electroshock test at 4 hr after the drug administered with dose of 100 mg/kg; 0/3= No of animals protected /No of animals tested; type: functional
[18] = test system: Mus musculus; assay: Anti convulsant activity administered intra peritoneally to mouse at maximal electroshock test at 4 hr after the drug administered with dose of 300 mg/kg; 0/1= No of animals protected /No of animals tested; type: functional
[19] = test system: Mus musculus; assay: Anti convulsant activity administered intra peritoneally to mouse at maximal electroshock test at 0.5 h after the drug administered with dose of 30 mg/kg; 0/1= No of animals protected /No of animals tested; type: functional
[20] = test system: Mus musculus; assay: Anti convulsant activity administered intra peritoneally to mouse for subcutaneous metrazol test at 4 hr after the drug administered with dose of 30 mg/kg; 0/1= No of animals protected /No of animals tested; type: functional; conditions: route intraperitoneal
[21] = test system: Mus musculus; assay: Anti convulsant activity administered intra peritoneally to mouse at maximal electroshock test at 0.5 hr after the drug administered with dose of 100 mg/kg; 0/3= No of animals protected /No of animals tested; type: functional
[22] = test system: Mus musculus; assay: Anti convulsant activity administered intra peritoneally to mouse at maximal electroshock test at 0.5 hr after the drug administered with dose of 300 mg/kg; 1/1= No of animals protected /No of animals tested; type: functional
[23] = test system: Mus musculus; assay: Anti convulsant activity administered intra peritoneally to mouse for subcutaneous metrazol test at 4 hr after the drug administered with dose of 100 mg/kg; 0/1= No of animals protected /No of animals tested; type: functional
[24] = test system: Rattus norvegicus; assay: Anticonvulsant activity after oral administration of 30 mg/kg dose after 1 hr in rats; + means 25% of the animals protected; type: functional, organism-based; set-up: dose 30 mg/kg
How it was run: (§1)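 Oral dosing of rats at a single dose, compound dissolved or suspended in 0.5% methylcellulose. Protection in the MES or scMet test checked 15 min, 30 min, 1 h, 2 h and 4 h after dosing. Scored as 25/50/75/100% of animals protected (+ to ++++), – for none.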

[25] = test system: Rattus norvegicus; assay: Anticonvulsant activity after oral administration of 30 mg/kg dose after 15 min in rats; +means 25% of the animals protected; type: functional, organism-based; set-up: dose 30 mg/kg; how it was run: as §1
[26] = test system: Mus musculus; assay: Anti convulsant activity administered intra peritoneally to mouse for subcutaneous metrazol test at 4 hr with dose of 300 mg/kg; 0/1= No of animals protected /No of animals tested; type: functional
[27] = test system: Mus musculus; assay: Anti convulsant activity administered intra peritoneally to mouse for subcutaneous metrazol test at 0.5 hr with dose of 30 mg/kg; 0/1= No of animals protected /No of animals tested; type: functional
[28] = test system: Mus musculus; assay: Anti convulsant activity administered intra peritoneally to mouse for subcutaneous metrazol test at 0.5 h with dose of 300 mg/kg; 0/1= No of animals protected /No of animals tested; type: functional
[29] = Anticonvulsant activity administered intra peritoneally to mouse for toxicity; conditions: in vivo, ip
[30] = test system: Rattus norvegicus; assay: Anticonvulsant activity administered orally to rat for the protective index of toxicity by maximal electroshock test; TD50/ED50; type: functional
[31] = Toxicity after oral administration of 50 mg/kg dose in rats; ++ means 50% of the animals exhibiting toxicity; type: organism-based; set-up: dose 50 mg/kg, route oral; conditions: rat, in vivo
How it was run: (§2)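 Rats dosed orally with compound dissolved or suspended in 0.5% methylcellulose (0.04 mL per 10 g body weight). Anticonvulsant protection (MES or scMet) and toxicity scored at 15 min, 30 min, 1 h, 2 h and 4 h after dosing. Graded in steps of 25% of animals protected or showing toxicity.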

[32] = Anti convulsant activity administered intra peritoneally to mouse for toxicity at 4 hr with dose of 300 mg/kg; 2/2= No of animals exhibiting toxicity /No of animals tested; type: organism-based; set-up: dose 300 mg/kg; conditions: in vivo, ip
[33] = Anti convulsant activity administered intra peritoneally to mouse for toxicity at 0.5 hr with dose of 300 mg/kg; 4/4= No of animals exhibiting toxicity /No of animals tested; type: organism-based; set-up: dose 300 mg/kg; conditions: in vivo, ip
[34] = test system: Mus musculus; assay: Anti convulsant activity administered intra peritoneally to mouse at maximal electroshock test at 4 hr after the drug administered with dose of 300 mg/kg; 1/1= No of animals protected /No of animals tested; type: functional
[35] = test system: Rattus norvegicus; assay: Anticonvulsant activity after oral administration of 30 mg/kg dose after 4 hr in rats; - means 25% of the animal protected; type: functional, organism-based; set-up: dose 30 mg/kg
[36] = test system: Rattus norvegicus; assay: Anticonvulsant activity after oral administration of 223 mg/kg dose after 1 hr in rats; ++++ means 100% of the animals protected; type: functional, organism-based; set-up: dose 223 mg/kg; how it was run: as §1
[37] = test system: Mus musculus; assay: Anti convulsant activity administered intra peritoneally to mouse for subcutaneous metrazol test at 0.5 hr with dose of 100 mg/kg; 0/1= No of animals protected /No of animals tested; type: functional
[38] = Anti convulsant activity administered intra peritoneally to mouse for toxicity at 0.5 hr with dose of 300 mg/kg; 1/4= No of animals exhibiting toxicity /No of animals tested; type: organism-based; set-up: dose 300 mg/kg; conditions: in vivo, ip
[39] = test system: Mus musculus; assay: Anti convulsant activity administered intra peritoneally to mouse at maximal electroshock test at 0.5 h after the drug administered with dose of 300 mg/kg; 0/1= No of animals protected /No of animals tested; type: functional
[40] = Anti convulsant activity administered intra peritoneally to mouse for toxicity at 4 hr with dose of 100 mg/kg; 3/4= No of animals exhibiting toxicity /No of animals tested; type: organism-based; set-up: dose 100 mg/kg; conditions: in vivo, ip
[41] = Toxicity after oral administration of 100 mg/kg dose in rats;++++ means 100% animals exhibited toxicity; type: organism-based; set-up: dose 100 mg/kg, route oral; conditions: rat, in vivo; how it was run: as §2
[42] = Anti convulsant activity administered intra peritoneally to mouse for subcutaneous metrazol test at 4 hr with dose of 300 mg/kg; 4/4= No of animals protected /No of animals tested; type: ADME, organism-based; set-up: dose 300 mg/kg
[43] = test system: Mus musculus; assay: Anti convulsant activity administered intra peritoneally to mouse at maximal electroshock test at 4 hr after the drug administered with dose of 100 mg/kg; 3/3= No of animals protected /No of animals tested; type: functional
[44] = test system: Rattus norvegicus; assay: Anticonvulsant activity after oral administration of 30 mg/kg dose after 1 hr in rats;+ means 25% animals protected; type: functional, organism-based; set-up: dose 30 mg/kg; how it was run: as §1
[45] = test system: Mus musculus; assay: Anti convulsant activity administered intra peritoneally to mouse at maximal electroshock test at 0.5 hr after the drug administered with dose of 100 mg/kg; 2/3= No of animals protected /No of animals tested; type: functional
[46] = test system: Rattus norvegicus; assay: Anticonvulsant activity after oral administration of 30 mg/kg dose after 2 hr in rats; +means 25% of the animal is protected; type: functional, organism-based; set-up: dose 30 mg/kg; how it was run: as §1
[47] = test system: Rattus norvegicus; assay: Anticonvulsant activity after oral administration of 100 mg/kg dose after 30 min in rats; ++ means 50% animals protected; type: functional, organism-based; set-up: dose 100 mg/kg; how it was run: as §1
[48] = test system: Rattus norvegicus; assay: Anticonvulsant activity after oral administration of 30 mg/kg dose after 15 min in rats; + means 25% of the animal protected; type: functional, organism-based; set-up: dose 30 mg/kg; how it was run: as §1
[49] = test system: Rattus norvegicus; assay: Anticonvulsant activity after oral administration of 100 mg/kg dose after 2 hr in rats; ++means 50% of the animals protected; type: functional, organism-based; set-up: dose 100 mg/kg; how it was run: as §1

SMILES | Activity [6] | Activity [8] | Ratio [9] | Toxicity [10] | Toxicity [11] | Toxicity [12] | Toxicity [13] | Toxicity [14] | Activity [16] | Activity [17] | Activity [18] | Activity [19] | Activity [20] | Activity [21] | Activity [22] | Activity [23] | Activity [26] | Activity [27] | Activity [28] | Toxicity [32] | further results
CC1(C)C(C(=O)NCC(N)=O)C1(C)C | -2 | 2.3 | 1.5 |  |  |  |  |  |  |  |  |  |  |  |  |  |  |  |  |  | TD50 [1]: > 500 mg/kg; ED50 [2]: > 250 mg/kg; ED50 [3]: 115 mg/kg; ED50 [4]: 82 mg/kg; Activity [5]: >6.1; ED50 [7]: 173 mg/kg
CC(O)CNC(=O)C1C(C)(C)C1(C)C (stereo not given) |  |  |  | 0 | 0 | 0 | 0 | 0 | 0 | 0 | 0 | 0 | 0 | 0 | 1 | 0 | 0 | 0 | 0 |  | Toxicity [15]: 3; Activity [24]: 25% of the animals protected; Activity [25]: 25% of the animals protected
CNC(=O)C1C(C)(C)C1(C)C | 3.6 | 3.9 | 1.6 |  |  |  |  |  |  |  |  |  |  |  |  |  |  |  |  |  | TD50 [29]: 153 mg/kg; Ratio [30]: 2
CCNC(=O)C1C(C)(C)C1(C)C |  |  |  |  | 0 | 0 | 0 | 0 | 0 | 0 |  | 0 | 0 | 0 | 1 | 0 | 0 | 0 | 1 | 2 | Toxicity [31]: 50% of the animals exhibiting toxicity; Toxicity [33]: 4; Activity [34]: 1; Activity [35]: 100% of the animals protected; Activity [36]: 100% of the animals protected; Activity [37]: 0
CC1(C)C(C(=O)NO)C1(C)C |  |  |  | 0 | 0 | 0 | 0 | 0 | 0 | 0 | 0 | 0 | 0 | 0 |  | 0 | 0 | 0 | 0 |  | Toxicity [38]: 1; Activity [39]: 0
CC1(C)C(C(=O)NC(N)=S)C1(C)C |  |  |  |  | 0 |  | 0 | 0 | 0 |  |  | 0 | 0 |  | 1 | 0 | 0 | 0 | 0 | 2 | Toxicity [40]: 3; Toxicity [41]: 100% animals exhibited toxicity; Toxicity [42]: 4; Activity [43]: 3; Activity [34]: 1; Activity [44]: 25% animals protected; Activity [45]: 2; Activity [46]: 25% animals protected; Activity [47]: 25% animals protected; Activity [48]: 25% animals protected; Activity [37]: 0; Anticonvulsant Activity [49]: 50% of the animals protected

Source: ChEMBL document CHEMBL1138683 (J Med Chem, 2004)
